Test results: article PMC6689761 (International Journal of Nanomedicine, 2019)
Read-outs that look alike come from different tables or passages of the source.

Columns and labels:
HIV-1ADA [1] = experiment: EC50 by HIV-1 RT activity in MDMs; format: cell-based; settings: HIV-1ADA MOI 0.1, HIV-1 RT activity
Procedure, shortened: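 Human MDMs pretreated 1 hr with 0.01–1000 nM test compound, then exposed to HIV-1ADA at MOI 0.1 for 4 hrs. RT activity measured in collected media. EC50 taken as 50% inhibitory concentration from nonlinear-regression concentration–response fits.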

HIV-1ADA [2] = experiment: Antiretroviral efficacy in drug-preloaded MDMs; format: cell-based
Procedure, shortened: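 Human monocytes from HIV- and hepatitis-seronegative donors, elutriated and differentiated to MDMs. Cells exposed to 100 µM test drug or nanoformulation for 8 hrs, PBS-washed, then challenged with HIV-1ADA (MOI 0.1) for 18 hrs at times from 0 hr to 15 days after loading. Cultured 10 more days, medium changed every other day. Day-10 medium RT activity and p24 immunocytochemistry on 4% paraformaldehyde-fixed cells; uninfected and infected controls.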

[3] = system: human monocyte-derived macrophages (MDMs); experiment: Nanoparticle macrophage uptake and retention; format: cell-based; settings: 100 µM
[4] = system: human monocyte-derived macrophages (MDMs); experiment: MTT cytotoxicity assay in MDMs; format: cell-based; settings: up to 100 µM, 4 days of exposure
Procedure, shortened: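 Monocytes plated at 80,000 cells/well and differentiated to macrophages. Exposed to 10–400 µM test compound or nanoformulation for 4 days. Washed, then MTT (5 mg/mL) added for 45 mins at 37°C. Formazan dissolved in DMSO and absorbance read at 490 nm. Values normalised to untreated cells; at least three biological replicates.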

[5] = reported value, no reference given; cited from earlier work
[6] = format: in vivo, Sprague-Dawley rats; settings: rat, IM
Procedure, shortened: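 Male Sprague-Dawley rats dosed IM (caudal thigh) at 45, 75 or 100 mg/kg FTC-equivalents. Cells from fresh blood, spleen and lymph nodes isolated, stored in 70% methanol and counted. Triphosphate separated from mono- and diphosphates on QMA cartridges, then dephosphorylated with type XA sweet potato acid phosphatase. Isotope-labelled lamivudine internal standard added after incubation (final 0.5 ng/mL). Mean±SEM, n=3–5.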

Aqueous solubility = format: physicochemical; settings: water, 24 hrs, room temperature
Procedure, shortened: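 Excess drug mixed in water 24 hrs at room temperature, spun 20,000× g for 10 mins. Supernatant quantified by reversed-phase UPLC on C18 at 1.0 mL/min. Parent run in 95% 20 mM ammonium acetate/5% ACN, pH 3.9, detected at 272 nm. Prodrug run in 90% methanol/10% water, detected at 280 nm. Peak areas compared with 0.05–50 µg/mL standards in methanol.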

[7] = PK and biodistribution in rats after IM injection; format: in vivo, Sprague-Dawley rats; settings: rat

EC50 (HIV-1ADA [1]): 79 nM
highest intracellular FTC-TP concentration ([3]; after 8 hrs): 10 pmol/10^6 cells
FTC-TP level in PBMCs ([6]; 45 mg/kg, day 1): 100 fmol/10^6 cells
FTC-TP level in PBMCs ([6]; 45 mg/kg, day 7): 6 fmol/10^6 cells
FTC-TP level in PBMCs ([6]; 75 mg/kg, day 1): 133 fmol/10^6 cells
FTC-TP level in PBMCs ([6]; 75 mg/kg, day 7): 7 fmol/10^6 cells
FTC-TP level in PBMCs ([6]; 100 mg/kg, day 1): 163 fmol/10^6 cells
FTC-TP level in PBMCs ([6]; 100 mg/kg, day 7): 8 fmol/10^6 cells
fold higher PBMC FTC-TP levels compared to NMFTC treatment ([6]; 2 hrs): 2–3 fold
FTC-TP levels in lymph node cells ([6]; day 1, across doses): 4–7 fmol/10^6 cells
FTC-TP levels in spleen ([6]; day 1, across doses): 6–13 fmol/10^6 cells
FTC-TP levels in lymph node cells ([6]; day 7, regardless of dose): 1–2 fmol/10^6 cells
FTC-TP levels in spleen ([6]; day 7, regardless of dose): 2–3 fmol/10^6 cells
aqueous solubility (Aqueous solubility): 134 mg/mL
FTC plasma level ([7]; 45 mg/kg FTC-equivalents, day 1): 25 ng/mL
FTC level in liver ([7]; 45 mg/kg, day 7): 2.6 ng/g
FTC level in lymph nodes ([7]; 45 mg/kg, day 7): 17 ng/g
FTC level in spleen ([7]; 45 mg/kg, day 7): 0 ng/g
FTC plasma level ([7]; 45 mg/kg, day 7): 0 ng/mL
FTC plasma level ([7]; 75 mg/kg FTC-equivalents, day 1): 34 ng/mL
FTC level in liver ([7]; 75 mg/kg, day 7): 14 ng/g
FTC level in lymph nodes ([7]; 75 mg/kg, day 7): 6 ng/g
FTC level in spleen ([7]; 75 mg/kg, day 7): 1.6 ng/g
FTC plasma level ([7]; 75 mg/kg, day 7): 3 ng/mL
FTC plasma level ([7]; 100 mg/kg FTC-equivalents, day 1): 52 ng/mL
FTC level in liver ([7]; 100 mg/kg, day 7): 0.6 ng/g
FTC level in lymph nodes ([7]; 100 mg/kg, day 7): 8 ng/g
FTC level in spleen ([7]; 100 mg/kg, day 7): 6 ng/g
FTC plasma level ([7]; 100 mg/kg, day 7): 1.4 ng/mL
FTC plasma levels compared to NMFTC treatment ([7]; 2 hrs): several fold higher
Substance: 2`-deoxy-5-fluoro-3`thiacytidine [FTC]
inhibition of viral RT activity (HIV-1ADA [2]; MDMs preloaded 100 µM 8 hrs, challenge at 24 hrs): 30%
HIV-1 p24 antigen staining (HIV-1ADA [2]; by 12 hrs following treatment): HIV-1 p24+ cells were observed
HIV-1 p24 antigen staining (HIV-1ADA [2]; by day 1): no effect
HIV-1 RT activity in pre-exposed MDMs (HIV-1ADA [2]; challenge beyond day 1): did not have effect
intracellular drug levels ([3]; uptake over 24 hrs): minimal detectable intracellular drug levels
MDM viability (MTT) [4]: did not affect MDM viability
IC90 [5]: 0.014 µg/mL
reported 50% inhibitory concentration (IC50) [5]: 0.008 µg/mL
